In ChEMBL document CHEMBL1629494, “New amino acid esters of salicylanilides active against MDR-TB and other microbes” (Eur J Med Chem, 2010):
In brackets after ≈: the same amount, converted by molar mass.

How the values were obtained:
[1] = tested on: Aspergillus fumigatus; experiment: Antifungal activity against Aspergillus fumigatus 231 after 48 hrs by broth microdilution method; type: functional; conditions: Aspergillus fumigatus, 231, 48 h
[2] = tested on: Staphylococcus aureus; experiment: Antibacterial activity against methicillin-resistant Staphylococcus aureus H5996/08 after 48 hrs by broth microdilution method; type: functional; conditions: H5996/08, 48 h
How it was run: (§1)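 Broth microdilution following […], with twofold compound dilutions in Mueller-Hinton bouillon. Incubated 24 and 48 h at 35 °C in the dark in a humid atmosphere. MIC (IC80) was taken as ≥80% growth reduction versus control, read visually and photometrically.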

[3] = tested on: Mycobacterium avium; experiment: Antimycobacterial activity against multidrug-resistant Mycobacterium avium 330/88 after 21 days by micromethod; type: functional; conditions: 330/88, 504 h
How it was run: (§2)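 Micromethod in Sula semisynthetic medium, with compounds added as DMSO solutions at 1000, 500, 250, 125, 62, 32, 16, 8, 4, 2, 1, 0.5, 0.25. Inoculum dilutions: H37Rv 10^-3; M. avium 330/88 10^-5; M. kansasii 235/80 10^-4; M. kansasii 6509/96 10^-5. Incubated at 37 °C, read at 14 and 21 days, and at 7 days for M. kansasii. MIC was the lowest concentration inhibiting growth.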

[4] = tested on: Klebsiella pneumoniae; experiment: Antibacterial activity against Klebsiella pneumoniae D11750/08 after 48 hrs by broth microdilution method; type: functional; conditions: D11750/08, 48 h; how it was run: as §1
[5] = tested on: Mycobacterium kansasii; experiment: Antimycobacterial activity against Mycobacterium kansasii 6509/96 after 21 days by micromethod; type: functional; conditions: 6509/96, 504 h; how it was run: as §2
[6] = tested on: Mycobacterium tuberculosis; experiment: Antimycobacterial activity against drug-sensitive Mycobacterium tuberculosis; type: functional
[7] = tested on: Enterococcus sp.; experiment: Antibacterial activity against Enterococcus sp. J14365/08 after 24 hrs by broth microdilution method; type: functional; conditions: J14365/08, 24 h; how it was run: as §1
[8] = tested on: Trichosporon beigelii; experiment: Antifungal activity against Trichosporon beigelii 1188 after 24 hrs by broth microdilution method; type: functional; conditions: Trichosporon beigelii, 1188, 24 h
[9] = tested on: Nakaseomyces glabratus; experiment: Antifungal activity against Candida glabrata 20/I after 24 hrs by broth microdilution method; type: functional
[10] = tested on: Escherichia coli; experiment: Antibacterial activity against Escherichia coli CCM 4517 after 24 hrs by broth microdilution method; type: functional; conditions: CCM 4517, 24 h; how it was run: as §1
[11] = Selectivity index, ratio of IC50 for human PBMC to MIC for Mycobacterium tuberculosis H37Rv 331/88 after 14 days; type: functional
How it was run: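 SI = PBMC IC50 (MTT cytotoxicity) divided by the MIC against the named M. tuberculosis strain. MIC taken after 14 days of incubation at 37 °C by the micromethod.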

[12] = tested on: Lichtheimia corymbifera; experiment: Antifungal activity against Absidia corymbifera 272 after 48 hrs by broth microdilution method; type: functional; conditions: Lichtheimia corymbifera, 272, 48 h
[13] = tested on: Mycobacterium kansasii; experiment: Antimycobacterial activity against Mycobacterium kansasii 235/80 after 21 days by micromethod; type: functional; conditions: 235/80, 504 h; how it was run: as §2
[14] = tested on: Staphylococcus epidermidis; experiment: Antibacterial activity against Staphylococcus epidermidis H6966/08 after 24 hrs by broth microdilution method; type: functional; conditions: H6966/08, 24 h; how it was run: as §1
[15] = tested on: Mycobacterium tuberculosis; experiment: Antimycobacterial activity against Mycobacterium tuberculosis H37Rv 331/88 after 21 days by micromethod; type: functional; conditions: H37Rv 331/88, 504 h; how it was run: as §2
[16] = tested on: PBMC; experiment: Cytotoxicity against human PBMC after 24 hrs by MTT assay; type: cell-based
How it was run: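 Human peripheral blood mononuclear cells in RPMI-1640 with 10% fetal calf serum, 2 mM L-glutamine and gentamicin, 37 °C, 5% CO2. Seeded at 1.5–2.0 × 10⁵ cells/well. After 24 h, treated overnight in serum-free medium. Viability by MTT (2 mg/mL, 4 h); formazan dissolved in DMSO; OD540 minus OD620. Cytotoxicity % = [1 − OD treated/OD control] × 100; IC50 from dose-response curves. Four parallels, two independent experiments.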

[17] = tested on: Candida tropicalis; experiment: Antifungal activity against Candida tropicalis 156 after 24 hrs by broth microdilution method; type: functional; conditions: Candida tropicalis, 156, 24 h
[18] = tested on: Trichosporon beigelii; experiment: Antifungal activity against Trichosporon beigelii 1188 after 48 hrs by broth microdilution method; type: functional; conditions: Trichosporon beigelii, 1188, 48 h
[19] = tested on: Candida tropicalis; experiment: Antifungal activity against Candida tropicalis 156 after 48 hrs by broth microdilution method; type: functional; conditions: Candida tropicalis, 156, 48 h
[20] = tested on: Staphylococcus aureus; experiment: Antibacterial activity against methicillin-resistant Staphylococcus aureus H5996/08 after 24 hrs by broth microdilution method; type: functional; conditions: H5996/08, 24 h; how it was run: as §1
[21] = tested on: Mycobacterium kansasii; experiment: Antimycobacterial activity against Mycobacterium kansasii 235/80 after 14 days by micromethod; type: functional; conditions: 235/80, 336 h; how it was run: as §2
[22] = tested on: Mycobacterium kansasii; experiment: Antimycobacterial activity against Mycobacterium kansasii; type: functional
[23] = tested on: Pichia kudriavzevii; experiment: Antifungal activity against Candida krusei E28 after 48 hrs by broth microdilution method; type: functional; conditions: E28, 48 h
[24] = tested on: Trichophyton mentagrophytes; experiment: Antifungal activity against Trichophyton mentagrophytes after 24 hrs by broth microdilution method; type: functional
[25] = tested on: Klebsiella pneumoniae; experiment: Antibacterial activity against Klebsiella pneumoniae D11750/08 after 24 hrs by broth microdilution method; type: functional; conditions: D11750/08, 24 h; how it was run: as §1
[26] = tested on: Mycobacterium tuberculosis; experiment: Antimycobacterial activity against Mycobacterium tuberculosis H37Rv 331/88 after 14 days by micromethod; type: functional; conditions: H37Rv 331/88, 336 h; how it was run: as §2
[27] = tested on: Mycobacterium avium; experiment: Antimycobacterial activity against Mycobacterium avium; type: functional
[28] = tested on: Aspergillus fumigatus; experiment: Antifungal activity against Aspergillus fumigatus 231 after 24 hrs by broth microdilution method; type: functional; conditions: Aspergillus fumigatus, 231, 24 h
[29] = tested on: Staphylococcus aureus; experiment: Antibacterial activity against Staphylococcus aureus CCM 4516/08 after 24 hrs by broth microdilution method; type: functional; conditions: CCM 4516/08, 24 h; how it was run: as §1
[30] = tested on: Candida albicans; experiment: Antifungal activity against Candida albicans ATCC 44859 after 48 hrs by broth microdilution method; type: functional; conditions: ATCC 44859, 48 h
[31] = tested on: Enterococcus sp.; experiment: Antibacterial activity against Enterococcus sp. J14365/08 after 48 hrs by broth microdilution method; type: functional; conditions: J14365/08, 48 h; how it was run: as §1
[32] = tested on: Mycobacterium avium; experiment: Antimycobacterial activity against multidrug-resistant Mycobacterium avium 330/88 after 14 days by micromethod; type: functional; conditions: 330/88, 336 h; how it was run: as §2
[33] = tested on: Escherichia coli; experiment: Antibacterial activity against Escherichia coli CCM 4517 after 48 hrs by broth microdilution method; type: functional; conditions: CCM 4517, 48 h; how it was run: as §1
[34] = tested on: Pichia kudriavzevii; experiment: Antifungal activity against Candida krusei E28 after 24 hrs by broth microdilution method; type: functional; conditions: E28, 24 h
[35] = Lipophilicity, log P of the compound; type: physicochemical; conditions: octanol/water
[36] = tested on: Lichtheimia corymbifera; experiment: Antifungal activity against Absidia corymbifera 272 after 24 hrs by broth microdilution method; type: functional; conditions: Lichtheimia corymbifera, 272, 24 h
[37] = tested on: Mycobacterium kansasii; experiment: Antimycobacterial activity against Mycobacterium kansasii 6509/96 after 7 days by micromethod; type: functional; conditions: 6509/96, 168 h; how it was run: as §2
[38] = tested on: Staphylococcus epidermidis; experiment: Antibacterial activity against Staphylococcus epidermidis H6966/08 after 48 hrs by broth microdilution method; type: functional; conditions: H6966/08, 48 h; how it was run: as §1
[39] = tested on: Candida albicans; experiment: Antifungal activity against Candida albicans ATCC 44859 after 24 hrs by broth microdilution method; type: functional; conditions: ATCC 44859, 24 h
[40] = tested on: Trichophyton mentagrophytes; experiment: Antifungal activity against Trichophyton mentagrophytes after 48 hrs by broth microdilution method; type: functional
[41] = tested on: Mycobacterium kansasii; experiment: Antimycobacterial activity against Mycobacterium kansasii 6509/96 after 14 days by micromethod; type: functional; conditions: 6509/96, 336 h; how it was run: as §2
[42] = tested on: Mycobacterium kansasii; experiment: Antimycobacterial activity against Mycobacterium kansasii 235/80 after 7 days by micromethod; type: functional; conditions: 235/80, 168 h; how it was run: as §2
[43] = tested on: Nakaseomyces glabratus; experiment: Antifungal activity against Candida glabrata 20/I after 48 hrs by broth microdilution method; type: functional
[44] = tested on: Staphylococcus aureus; experiment: Antibacterial activity against Staphylococcus aureus CCM 4516/08 after 48 hrs by broth microdilution method; type: functional; conditions: CCM 4516/08, 48 h; how it was run: as §1

With CC(=O)N[C@@H](Cc1ccccc1)C(=O)Oc1ccc(Br)cc1C(=O)Nc1ccc(C(F)(F)F)cc1 as the compound, how does the MIC [1] read?
The MIC was 31.2 µM (≈ 17.2 µg/mL).

And the MIC [2]?
The MIC was 125 µM (≈ 68.7 µg/mL).

And the MIC [3]?
Its MIC is 4 µM (≈ 2.2 µg/mL).

What about the MIC [4] of the same compound?
The MIC was over 500 µM.

What about the MIC [5] of the same compound?
Its MIC is 2 µM (≈ 1.1 µg/mL).

And the MIC [6]?
Its MIC is 1 µM (≈ 0.549 µg/mL).

And the MIC [7]?
Its MIC is 15.6 µM (≈ 8.58 µg/mL).

And the MIC [8]?
The MIC was 15.6 µM (≈ 8.58 µg/mL).

And the MIC [9]?
The MIC was 125 µM (≈ 68.7 µg/mL).

And the MIC [10]?
Its MIC is 250 µM (≈ 137 µg/mL).

What about the “Selectivity Index” value [11] of the same compound?
The value was 194.8.

And the MIC [12]?
Its MIC is 15.6 µM (≈ 8.58 µg/mL).

What about the MIC [13] of the same compound?
The MIC was 2 µM (≈ 1.1 µg/mL).

What about the MIC [14] of the same compound?
Its MIC is 15.6 µM (≈ 8.58 µg/mL).

What about the MIC [15] of the same compound?
Its MIC is 0.5 µM (≈ 0.275 µg/mL).

What about the IC50 [16] of the same compound?
Its IC50 is 48.7 µM.

And the MIC [17]?
The MIC was 125 µM (≈ 68.7 µg/mL).

What about the MIC [18] of the same compound?
The MIC was 31.2 µM (≈ 17.2 µg/mL).

And the MIC [19]?
The MIC was 250 µM (≈ 137 µg/mL).

What about the MIC [20] of the same compound?
The MIC was 7.81 µM (≈ 4.29 µg/mL).

What about the MIC [21] of the same compound?
The MIC was 2 µM (≈ 1.1 µg/mL).

What about the MIC [22] of the same compound?
The MIC was 1 µM (≈ 0.549 µg/mL).

What about the MIC [23] of the same compound?
Its MIC is 125 µM (≈ 68.7 µg/mL).

And the MIC [24]?
The MIC was 3.9 µM (≈ 2.14 µg/mL).

What about the MIC [25] of the same compound?
The MIC was over 500 µM.

And the MIC [26]?
The MIC was 0.25 µM (≈ 0.137 µg/mL).

What about the MIC [27] of the same compound?
The MIC was 1 µM (≈ 0.549 µg/mL).

What about the MIC [28] of the same compound?
Its MIC is 15.6 µM (≈ 8.58 µg/mL).

What about the MIC [29] of the same compound?
Its MIC is 3.9 µM (≈ 2.14 µg/mL).

And the MIC [30]?
The MIC was 500 µM (≈ 275 µg/mL).

And the MIC [31]?
The MIC was 125 µM (≈ 68.7 µg/mL).

And the MIC [32]?
The MIC was 4 µM (≈ 2.2 µg/mL).

And the MIC [33]?
Its MIC is 500 µM (≈ 275 µg/mL).

What about the MIC [34] of the same compound?
The MIC was 15.6 µM (≈ 8.58 µg/mL).

And the logP [35]?
Its logP is 5.19.

What about the MIC [36] of the same compound?
The MIC was 7.81 µM (≈ 4.29 µg/mL).

What about the MIC [37] of the same compound?
The MIC was 1 µM (≈ 0.549 µg/mL).

And the MIC [38]?
Its MIC is 62.5 µM (≈ 34.3 µg/mL).

And the MIC [39]?
Its MIC is 31.2 µM (≈ 17.2 µg/mL).

What about the MIC [40] of the same compound?
The MIC was 7.81 µM (≈ 4.29 µg/mL).

What about the MIC [41] of the same compound?
The MIC was 2 µM (≈ 1.1 µg/mL).

What about the MIC [42] of the same compound?
The MIC was 0.5 µM (≈ 0.275 µg/mL).

And the MIC [43]?
Its MIC is 500 µM (≈ 275 µg/mL).

And the MIC [44]?
Its MIC is 31.2 µM (≈ 17.2 µg/mL).
